{"source": "ChEMBL document CHEMBL3351900", "about": "“Conjugation of a nonspecific antiviral sapogenin with a specific HIV fusion inhibitor: a promising strategy for discovering new antiviral therapeutics” (J Med Chem, 2014)", "key": {"[1]": {"tested_on": "Human immunodeficiency virus 1", "assay": "Antiviral activity against HIV1 3B infected in human MT2 cells assessed as inhibition of viral p24 antigen production by ELISA", "type": "functional, organism-based", "details": "Human immunodeficiency virus 1, 3B", "method_in_brief": "(§1)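 MT-2 cells (1 × 10⁴) infected with 100 TCID₅₀ virus with or without peptides at graded concentrations. Culture supernatants collected on day 4 postinfection; p24 antigen quantified by ELISA. Percent inhibition and EC₅₀ calculated; tested in triplicate, mean ± standard deviation.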"}, "[2]": {"tested_on": "Human immunodeficiency virus 1", "assay": "Antiviral activity against HIV1 BaL infected in human […] cells assessed as inhibition of viral replication", "type": "functional, organism-based", "details": "Human immunodeficiency virus 1, BaL", "method_in_brief": "as §1"}, "[3]": {"assay": "Cytotoxicity against human MT2 cells after 4 days by XTT assay", "type": "cell-based", "method_in_brief": "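MT-2 cells (5 × 10⁵/mL) mixed with equal volumes of graded conjugate concentrations and held at 37 °C for 4 days. XTT (1 mg/mL) with 0.02 μM phenazine methosulfate added for 4 h, then A450 read. CC50 calculated from the dose–response.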"}, "[4]": {"assay": "Selectivity index, ratio of CC50 for human MT2 cells to EC50 for HIV1 3B infected in human MT2 cells", "type": "toxicity, cell-based", "details": "read-out: Ratio CC50/EC50"}, "[5]": {"target": "GP41 (Human immunodeficiency virus 1) (UniProt Q76270)", "assay": "Inhibition of HIV1 gp41 NHR assessed as inhibition of 6HB formation by FRET assay", "method_in_brief": "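FRET competition assay. A bpy-labelled 31-mer NHR pocket peptide is trimerized by Fe(II) into env2.0, which quenches the Lucifer-yellow-tagged CP2 probe. Displacement of the probe raises fluorescence. Used 7 μM binding sites (three per trimer) and 1 μM CP2-LY.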"}, "[6]": {"tested_on": "Human immunodeficiency virus 1", "assay": "Antiviral activity against T20-resistant HIV1 NL4-3 harboring gp41 D36G/V38A/N42D mutant infected in human MT2 cells", "type": "functional, organism-based", "method_in_brief": "as §1"}, "[7]": {"assay": "Half life in rat kidney homogenate at 8 ug/ml", "type": "ADME, tissue-based"}, "[8]": {"tested_on": "Human immunodeficiency virus 1", "assay": "Antiviral activity against T20-resistant HIV1 NL4-3 harboring gp41 D36G/N42T/N43K mutant infected in human MT2 cells", "type": "functional, organism-based", "method_in_brief": "as §1"}, "[9]": {"tested_on": "Human immunodeficiency virus 1", "assay": "Ratio of EC50 for T20-resistant HIV1 NL4-3 harboring gp41 D36G/V38A/N42D mutant infected in human MT2 cells to EC50 for T20-sensitive HIV1 NL4-3 harboring gp41 D36G mutant infected in human MT2 cells", "type": "functional", "method_in_brief": "(§2)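 MT-2 cells (1 × 10⁴) infected with 100 TCID₅₀ of HIV-1 NL4-3 gp41 mutant virus with or without peptide at graded concentrations. Culture supernatants collected on day 4 postinfection and p24 antigen measured by ELISA. Percent inhibition and EC₅₀ calculated, triplicate, mean ± standard deviation. Fold change = EC₅₀ against each mutant divided by EC₅₀ against the D36G strain.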"}, "[10]": {"tested_on": "Human immunodeficiency virus 1", "assay": "Ratio of EC50 for T20-resistant HIV1 NL4-3 harboring gp41 D36G/V38E/N42S mutant infected in human MT2 cells to EC50 for T20-sensitive HIV1 NL4-3 harboring gp41 D36G mutant infected in human MT2 cells", "type": "functional", "method_in_brief": "as §2"}, "[11]": {"tested_on": "Rattus norvegicus", "assay": "Cmax in rat at 4 mg/kg, iv administered as single dose", "type": "ADME, organism-based", "design": "dose 4 mg/kg, route intravenous", "details": "in vivo", "method_in_brief": "(§3)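 Rats given one intravenous dose of 4 mg/kg. Peptide measured in plasma over time. Parameters (AUC(0−t), MRT(0−t), t1/2, Vd, Cmax) derived by model-independent analysis.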"}, "[12]": {"tested_on": "Human immunodeficiency virus 1", "assay": "Ratio of EC50 for T20-resistant HIV1 NL4-3 harboring gp41 D36G/V38A/N42T mutant infected in human MT2 cells to EC50 for T20-sensitive HIV1 NL4-3 harboring gp41 D36G mutant infected in human MT2 cells", "type": "functional", "method_in_brief": "as §2"}, "[13]": {"tested_on": "Human immunodeficiency virus 1", "assay": "Ratio of EC50 for T20-resistant HIV1 NL4-3 harboring gp41 D36G/N42T/N43K mutant infected in human MT2 cells to EC50 for T20-sensitive HIV1 NL4-3 harboring gp41 D36G mutant infected in human MT2 cells", "type": "functional", "method_in_brief": "as §2"}, "[14]": {"tested_on": "Human immunodeficiency virus 1", "assay": "Antiviral activity against T20-resistant HIV1 NL4-3 harboring gp41 D36G/V38E/N42S mutant infected in human MT2 cells", "type": "functional, organism-based", "method_in_brief": "as §1"}, "[15]": {"tested_on": "Human immunodeficiency virus 1", "assay": "Antiviral activity against T20-resistant HIV1 NL4-3 harboring gp41 D36G/V38A/N42T mutant infected in human MT2 cells", "type": "functional, organism-based", "method_in_brief": "as §1"}, "[16]": {"tested_on": "Human immunodeficiency virus 1", "assay": "Ratio of EC50 for T20-resistant HIV1 NL4-3 harboring gp41 D36G/V38A mutant infected in human MT2 cells to EC50 for T20-sensitive HIV1 NL4-3 harboring gp41 D36G mutant infected in human MT2 cells", "type": "functional", "method_in_brief": "as §2"}, "[17]": {"tested_on": "Rattus norvegicus", "assay": "AUC (0 to t) in rat at 4 mg/kg, iv administered as single dose", "type": "ADME, organism-based, Plasma", "design": "dose 4 mg/kg, route intravenous", "details": "in vivo", "method_in_brief": "as §3"}, "[18]": {"tested_on": "Human immunodeficiency virus 1", "assay": "Antiviral activity against T20-resistant HIV1 NL4-3 harboring gp41 D36G/V38A mutant infected in human MT2 cells", "type": "functional, organism-based", "method_in_brief": "as §1"}, "[19]": {"assay": "Half life in rat liver homogenate at 8 ug/ml", "type": "ADME, tissue-based"}, "[20]": {"tested_on": "Human immunodeficiency virus 1", "assay": "Antiviral activity against T20-sensitive HIV1 NL4-3 harboring gp41 D36G mutant infected in human MT2 cells", "type": "functional, organism-based", "method_in_brief": "as §1"}, "[21]": {"target": "GP41 (Human immunodeficiency virus 1) (UniProt Q76270)", "assay": "Ratio of EC50 for HIV1 gp41-induced cell-cell fusion between viral envelope expressing human HL2/3 cells to CD4/CCR5 receptor expressing TZM-bl cells with wash out to EC50 for HIV1 gp41-induced cell-cell fusion between viral envelope expressing human HL2/3 cells to CD4/CCR5 receptor expressing TZM-bl cells", "type": "cell-based", "method_in_brief": "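Peptides preincubated with TZM-bl cells at 37 °C for 1 h, with or without washing away unbound peptide. EC50 compared between washed and unwashed cells, giving the n-fold change. Triplicates, mean ± SD.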"}, "[22]": {"assay": "Volume of distribution in rat at 4 mg/kg, iv administered as single dose", "type": "ADME, organism-based", "design": "dose 4 mg/kg, route intravenous", "details": "in vivo", "method_in_brief": "as §3"}, "[23]": {"assay": "Half life of the compound at 8 ug/ml by proteinase K digestion assay", "type": "ADME"}, "[24]": {"tested_on": "Rattus norvegicus", "assay": "Half life in rat at 4 mg/kg, iv at 4 mg/kg, iv administered as single dose", "type": "ADME, organism-based", "details": "in vivo", "method_in_brief": "as §3"}}, "note": "Activity calls are given as the source filed them. No cut-off for these calls is given here. Peptide text beside a SMILES is read from it. * marks the point of attachment. X10 = CC1(C)CC[C@]2(C(=O)OCc3cn(CC(=O)*)nn3)CC[C@]3(C)C(=CC[C@@H]4[C@@]5(C)CC[C@H](O)C(C)(C)[C@@H]5CC[C@]43C)[C@@H]2C1; X11 = CCCc1cn(CC(=O)*)nn1; βAla = NCCC(=O)O", "data": [{"compound": "CC[C@H](C)[C@H](NC(=O)[C@H](CC(C)C)NC(=O)[C@H](CO)NC(=O)[C@H](Cc1cnc[nH]1)NC(=O)[C@@H](NC(=O)[C@H](CC(C)C)NC(=O)[C@H](CO)NC(=O)[C@@H](NC(=O)[C@H](Cc1ccc(O)cc1)NC(=O)[C@H](CC(N)=O)NC(=O)[C@H](CC(N)=O)NC(=O)CCNC(=O)Cn1cc(COC(=O)[C@]23CCC(C)(C)C[C@H]2C2=CC[C@@H]4[C@@]5(C)CC[C@H](O)C(C)(C)[C@@H]5CC[C@@]4(C)[C@]2(C)CC3)nn1)[C@@H](C)O)[C@@H](C)CC)C(=O)N[C@@H](CCC(=O)O)C(=O)N[C@@H](CCC(=O)O)C(=O)N[C@@H](CO)C(=O)N[C@@H](CCC(N)=O)C(=O)N[C@@H](CC(N)=O)C(=O)N[C@@H](CCC(N)=O)C(=O)N[C@@H](CCC(N)=O)C(=O)N[C@@H](CCC(=O)O)C(=O)N[C@@H](CCCCN)C(=O)N[C@@H](CC(N)=O)C(=O)N[C@@H](CCC(=O)O)C(=O)N[C@@H](CCC(N)=O)C(=O)N[C@@H](CCC(=O)O)C(=O)N[C@@H](CC(C)C)C(=O)N[C@@H](CC(C)C)C(N)=O", "note": "({X10-βAla}-NNYTSLIHSLIEESQNQQEKNEQELL-NH2)", "values": [{"measurement": "EC50", "setting": "[1]", "value": 369, "unit": "nM"}, {"measurement": "EC50", "setting": "[2]", "value": 498, "unit": "nM"}, {"measurement": "CC50 at 96 h", "setting": "[3]", "value": "> 25000", "unit": "nM"}, {"measurement": "selectivity ratio", "setting": "[4]", "value": "> 68"}]}, {"compound": "CCCc1cn(CC(=O)NCCC(=O)N[C@@H](CC(N)=O)C(=O)N[C@@H](CC(N)=O)C(=O)N[C@@H](Cc2ccc(O)cc2)C(=O)N[C@H](C(=O)N[C@@H](CO)C(=O)N[C@@H](CC(C)C)C(=O)N[C@H](C(=O)N[C@@H](Cc2cnc[nH]2)C(=O)N[C@@H](CO)C(=O)N[C@@H](CC(C)C)C(=O)N[C@H](C(=O)N[C@@H](CCC(=O)O)C(=O)N[C@@H](CCC(=O)O)C(=O)N[C@@H](CO)C(=O)N[C@@H](CCC(N)=O)C(=O)N[C@@H](CC(N)=O)C(=O)N[C@@H](CCC(N)=O)C(=O)N[C@@H](CCC(N)=O)C(=O)N[C@@H](CCC(=O)O)C(=O)N[C@@H](CCCCN)C(=O)N[C@@H](CC(N)=O)C(=O)N[C@@H](CCC(=O)O)C(=O)N[C@@H](CCC(N)=O)C(=O)N[C@@H](CCC(=O)O)C(=O)N[C@@H](CC(C)C)C(=O)N[C@@H](CC(C)C)C(N)=O)[C@@H](C)CC)[C@@H](C)CC)[C@@H](C)O)nn1", "note": "({X11-βAla}-NNYTSLIHSLIEESQNQQEKNEQELL-NH2)", "values": [{"measurement": "inhibition", "setting": "[5]", "value": "inactive"}]}, {"compound": "enfuvirtide", "values": [{"measurement": "EC50", "setting": "[6]", "value": "> 2000", "unit": "nM"}, {"measurement": "half-life at 8 ug/ml", "setting": "[7]", "value": 16.9, "unit": "min"}, {"measurement": "EC50", "setting": "[8]", "value": "> 2000", "unit": "nM"}, {"measurement": "Ratio EC50", "setting": "[9]", "value": ">50"}, {"measurement": "Ratio EC50", "setting": "[10]", "value": ">50"}, {"measurement": "EC50", "setting": "[1]", "value": 10.9, "unit": "nM"}, {"measurement": "Cmax", "setting": "[11]", "value": 25500, "unit": "ng/mL"}, {"measurement": "Ratio EC50", "setting": "[12]", "value": ">50"}, {"measurement": "Ratio EC50", "setting": "[13]", "value": ">50"}, {"measurement": "EC50", "setting": "[2]", "value": 2.88, "unit": "nM"}, {"measurement": "EC50", "setting": "[14]", "value": "> 2000", "unit": "nM"}, {"measurement": "EC50", "setting": "[15]", "value": "> 2000", "unit": "nM"}, {"measurement": "Ratio EC50", "setting": "[16]", "value": ">50"}, {"measurement": "AUCt", "setting": "[17]", "value": 26900, "unit": "ng·h/mL"}, {"measurement": "EC50", "setting": "[18]", "value": "> 2000", "unit": "nM"}, {"measurement": "CC50 at 96 h", "setting": "[3]", "value": "> 25000", "unit": "nM"}, {"measurement": "half-life at 8 ug/ml", "setting": "[19]", "value": 31, "unit": "min"}, {"measurement": "EC50", "setting": "[20]", "value": 40.6, "unit": "nM"}, {"measurement": "Ratio EC50", "setting": "[21]", "value": 39}, {"measurement": "Vd", "setting": "[22]", "value": 0.44, "unit": "L/kg"}, {"measurement": "half-life at 8 ug/ml", "setting": "[23]", "value": 19.4, "unit": "min"}, {"measurement": "t1/2", "setting": "[24]", "value": 131, "unit": "min"}, {"measurement": "selectivity ratio", "setting": "[4]", "value": "> 2290"}]}]}
